# The list is not random: actives were taken first. Their share in the collection is about 5.8%.
# PLK1 kinase inh: human PLK1 kinase inhibitors, primary screen, biochemical, TR-FRET; recombinant PLK1 kinase, TR-FRET peptide phosphorylation; Serine/threonine-protein kinase PLK1 (Homo sapiens), P53350; actives 0.53% (n = 97,000); inhibition, % at 10 µM;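 active = inhibition of 50% or more in the single-concentration screen; inactive = inhibition below 50%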;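 note: 0% = DMSO max control and 100% = H-89 dihydrochloride min control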
# Pyk2 oligo antag: antagonists of Pyk2 self-association, primary screen, Q293 cells, FERM NanoBiT luminescence, HTS. z-score (the deposit names both 25 µM and 10 µM). hits give low values. actives 0.83% (n = 99,000). Protein-tyrosine kinase 2-beta (Homo sapiens), Q14289;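 active = Z-score of -3 or lower, scaled per plate to the spread of control and sample wells; inactive = z-score above -3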;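 note: negative z-score means lost luminescence so less FERM oligomerization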
# Cav3 T inh: Cav3.2 calcium influx blockers – cell-based, Fluo-4 calcium fluorescence, FDSS, MLSMR library, primary screen; B-score at 10 µM; actives 4% (n = 100,000); Voltage-dependent T-type calcium channel subunit alpha-1H (Homo sapiens), O95180; Cav3.2-expressing cells; hits give low values;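 active = single-dose well whose peak fluorescence ratio is a statistical outlier from its plate by either plate-standardised score or position-corrected B-score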
# Target sequence (O95180 whole entry, looked up): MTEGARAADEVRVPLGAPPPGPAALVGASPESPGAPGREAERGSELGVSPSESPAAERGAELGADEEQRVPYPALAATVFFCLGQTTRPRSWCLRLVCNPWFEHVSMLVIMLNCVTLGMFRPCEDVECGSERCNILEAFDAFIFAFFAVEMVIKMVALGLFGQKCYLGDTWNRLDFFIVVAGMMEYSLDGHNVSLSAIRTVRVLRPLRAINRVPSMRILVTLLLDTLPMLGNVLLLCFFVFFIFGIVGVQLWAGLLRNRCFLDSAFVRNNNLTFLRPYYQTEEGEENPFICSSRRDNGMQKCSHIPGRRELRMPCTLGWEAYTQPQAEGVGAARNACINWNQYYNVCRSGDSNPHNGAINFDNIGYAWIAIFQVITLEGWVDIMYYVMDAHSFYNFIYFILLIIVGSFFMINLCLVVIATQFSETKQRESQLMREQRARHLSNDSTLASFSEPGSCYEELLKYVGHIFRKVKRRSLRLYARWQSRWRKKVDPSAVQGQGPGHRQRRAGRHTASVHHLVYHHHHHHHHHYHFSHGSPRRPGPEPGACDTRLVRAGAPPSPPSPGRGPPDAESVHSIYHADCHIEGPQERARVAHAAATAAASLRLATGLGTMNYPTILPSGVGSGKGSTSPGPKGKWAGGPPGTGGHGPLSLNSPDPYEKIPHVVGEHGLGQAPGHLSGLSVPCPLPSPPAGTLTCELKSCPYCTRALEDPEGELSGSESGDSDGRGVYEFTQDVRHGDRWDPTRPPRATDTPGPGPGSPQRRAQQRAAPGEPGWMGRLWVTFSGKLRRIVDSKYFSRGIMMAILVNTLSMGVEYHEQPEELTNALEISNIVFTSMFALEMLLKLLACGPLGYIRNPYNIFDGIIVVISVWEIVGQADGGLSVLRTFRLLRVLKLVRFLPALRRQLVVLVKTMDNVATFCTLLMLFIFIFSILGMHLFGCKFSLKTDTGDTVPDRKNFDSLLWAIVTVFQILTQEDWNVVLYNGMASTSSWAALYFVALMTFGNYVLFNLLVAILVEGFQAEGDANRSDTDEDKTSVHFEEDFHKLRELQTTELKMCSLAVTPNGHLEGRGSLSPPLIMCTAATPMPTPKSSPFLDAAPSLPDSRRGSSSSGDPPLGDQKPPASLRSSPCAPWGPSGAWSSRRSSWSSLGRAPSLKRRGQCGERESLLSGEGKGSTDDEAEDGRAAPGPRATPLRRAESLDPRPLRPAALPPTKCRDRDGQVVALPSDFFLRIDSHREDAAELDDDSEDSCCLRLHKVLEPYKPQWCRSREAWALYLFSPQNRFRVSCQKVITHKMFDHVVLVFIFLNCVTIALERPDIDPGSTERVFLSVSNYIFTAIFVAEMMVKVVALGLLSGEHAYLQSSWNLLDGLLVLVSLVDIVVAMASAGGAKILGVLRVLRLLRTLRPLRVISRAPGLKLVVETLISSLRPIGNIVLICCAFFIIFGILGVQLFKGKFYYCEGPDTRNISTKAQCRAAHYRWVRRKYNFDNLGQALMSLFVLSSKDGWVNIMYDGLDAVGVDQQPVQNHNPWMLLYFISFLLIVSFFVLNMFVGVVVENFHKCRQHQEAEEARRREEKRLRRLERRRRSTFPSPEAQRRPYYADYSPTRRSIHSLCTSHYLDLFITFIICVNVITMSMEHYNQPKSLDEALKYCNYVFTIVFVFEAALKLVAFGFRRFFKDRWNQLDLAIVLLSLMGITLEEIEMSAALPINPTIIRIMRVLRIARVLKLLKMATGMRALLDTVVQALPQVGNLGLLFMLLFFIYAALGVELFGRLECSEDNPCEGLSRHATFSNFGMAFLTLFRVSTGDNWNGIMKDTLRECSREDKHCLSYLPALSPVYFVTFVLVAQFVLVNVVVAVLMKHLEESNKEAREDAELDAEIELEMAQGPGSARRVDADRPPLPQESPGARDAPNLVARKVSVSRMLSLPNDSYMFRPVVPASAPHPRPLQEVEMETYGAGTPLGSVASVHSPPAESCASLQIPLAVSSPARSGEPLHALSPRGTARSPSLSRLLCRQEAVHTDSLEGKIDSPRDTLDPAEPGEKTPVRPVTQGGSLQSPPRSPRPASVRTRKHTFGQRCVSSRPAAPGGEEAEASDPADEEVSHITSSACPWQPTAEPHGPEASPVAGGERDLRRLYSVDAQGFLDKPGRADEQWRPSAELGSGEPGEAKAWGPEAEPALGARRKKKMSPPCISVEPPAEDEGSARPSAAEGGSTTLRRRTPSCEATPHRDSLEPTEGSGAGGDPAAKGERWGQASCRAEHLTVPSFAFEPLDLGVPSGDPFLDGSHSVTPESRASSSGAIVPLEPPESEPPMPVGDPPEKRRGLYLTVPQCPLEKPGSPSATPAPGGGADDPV
# FAK blocker: FAK kinase inhibitors, primary screen, biochemical; inhibition, %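 (tested at 7 µM)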; actives 0.84% (n = 97,000); biochemical FAK kinase activity assay; AID 727, 2007; in the data active = inhibition above about 19%;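 note: 0% = DMSO and 100% = reference compound high control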
# Plk1 PBD FP: Plk1 polo box domain binding inhibitors, primary screen, biochemical, fluorescence polarization. Plk1 PBD phosphopeptide binding. inhibition, %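 (tested at about 20 µM)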. actives 0.13% (n = 97,000); in the data active = inhibition above about 34%, passing the limit was not always enough
# Rev-RRE block: HIV-1 Rev-RRE binding inhibitors, primary screen, biochemical, FRET, protein-RNA interaction | P05866 | inhibition, % at 8 µM | Rev peptide-RRE RNA binding | AID 704, 2007 | actives 0.79% (n = 97,000);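 active = inhibition above the screen-wide mean plus 3 SD, cut at about 35% in these data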;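 note: 0% = median DMSO wells and 100% = median Neomycin B control wells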
#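 Assay system: labelled RRE RNA duplex and labelled Rev peptide / Medium: HEPES pH 7.5 salt buffer with EDTA / Reagent: labelled Rev peptide / Schedule: 5 + 15 min at 25 °C / Signal: FRET, excitation 480 nm, emission 540 nm donor and 671 nm acceptor / Benchmarks: DMSO and neomycin B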
# * = called active by the depositor; nt = no result shown; [ ] = remark or other dose.
SMILES,PLK1 kinase inh,Pyk2 oligo antag,Cav3 T inh,FAK blocker,Plk1 PBD FP,Rev-RRE block
Cc1ccc(C)n1N1C(=O)/C(=C\c2ccc(Cl)cc2)SC1=S,-12.3,0.82,0.0289,-3.6,-6.8,-0.1
N#Cc1nc(COc2cccc(Cl)c2)oc1N1CCN(c2ccccc2)CC1,-12.9,0.66,-2.42,-0.6,-29.4,13.8
Cc1cc(C(=O)NCC(=O)OC(C(=O)Nc2cc(C(F)(F)F)ccc2Cl)c2ccccc2)ccc1[N+](=O)[O-] (stereo unspecified),-8.1,-1.69,-8.98*,2.7,-2.0,10.5
Fc1ccc(C2CC(c3ccco3)=NN2c2ccccc2)cc1 (stereo unspecified),-13.3,1.75,-0.83,0.1,-20.1,0.1
N#Cc1nc(COc2ccccc2)oc1N1CCCCC1,1.6,nt,-5.96*,-0.4,20.5,6.6
CCC(CC)C(=O)Nc1ccc(Cl)c(Cl)c1,-3.5,-2.18,-5.17*,5.9,-10.5,2.1
Cc1ccc(C(=O)COC(=O)C2C3C=CC(C3)C2C(=O)OCC(=O)c2ccc(C)c(C)c2)cc1C (stereo unspecified),-9.0,-0.7,-5.08*,7.3,0.3,0.4
COc1ccc2c(c1)nc(SCC(=O)c1cccs1)n2C,-11.6,-0.54,0.937,-5.9,-20.5,-3.2
CCOc1cc(/C=N/NC(=O)CSc2nncn2C)ccc1OCc1cccc(C)c1,nt,2.16,nt,nt,nt,nt
CCOc1ccc(N2C(=O)CC(N3CC(C)OC(C)C3)C2=O)cc1 (stereo unspecified),nt,-0.38,nt,nt,nt,nt
COc1cccc(NC(=O)COC(=O)c2c3c(nc4ccccc24)CCC(C)C3)c1 (stereo unspecified),-9.4,-4.68*,-2.57,-2.8,-9.4,9.4
O=S(=O)(NCc1cc(-c2ccccc2Cl)no1)c1ccc(Cl)cc1,-12.3,0.52,-7.18*,-1.9,-28.9,13.9
N#CC1=C(N)SC(N)=C(C#N)C1c1ccnc2ccccc12,-4.6,-0.35,0.555,-0.4,-20.8,59.5*
CC(C)NC(=O)CCCOc1ccc(Cl)cc1Cl,-0.1,2.5,-0.452,0.1,-9.6,-4.9
Cc1cccc(NC(=O)Cn2cccc2)c1,-3.4,1.66,-0.0642,-12.2,-18.1,6.7
COC(=O)c1ccccc1NC(=O)CSc1nnc(CNS(=O)(=O)c2ccc(C)cc2)n1C,-17.4,0.39,1.14,1.7,-8.8,7.6
Cc1cccc(NC(=O)C2=C(O)c3ccccc3N(C)S2(=O)=O)c1,-17.3,-0.07,-1.03,5.8,-5.3,8.2
Oc1c(C=NCc2ccc(F)cc2)[nH]c2ccc(Br)c(Cl)c12,-7.1,nt,-3.5,0.6,-17.9,99.0*[fluorescence artefact?]
COc1ccc(-c2c(C#N)c(N)nc3c2CCCCCC3)cc1OC,-0.7,0.59,0.0527,0.4,-27.5,6.3
COC(=O)c1ccc(Cl)c(NS(=O)(=O)c2ccc3c(c2)OCCO3)c1,7.3,0.05,-5.39*,1.6,-4.1,0.8
Cc1ccc(C)c(N2CCN(C(=O)CC3Sc4ccccc4NC3=O)CC2)c1 (stereo unspecified),-9.0,nt,-6.88*,0.3,-29.9,3.0
CCS(=O)(=O)Nc1ccc(C2=NN(C(=O)c3ccco3)C(c3ccc(C)cc3)C2)cc1 (stereo unspecified),-3.0,-3.04*,0.00712,-0.3,-18.1,8.9
COc1ccccc1/C=C1\SC(=S)N(Nc2nc(C)cc(C)n2)C1=O,-10.8,-3.76*,0.448,1.6,-9.3,4.9
Cc1ccc2c(CC(=O)NCC3COc4ccccc4O3)coc2c1 (stereo unspecified),nt,1.07,-6.6*,nt,nt,nt
N#Cc1ccc(C(c2nnnn2C2CCCC2)N2CCC(Cc3ccccc3)CC2)cc1 (stereo unspecified),-5.2,-1.07,-6.19*,-2.2,-20.4,8.6
SMILES,PLK1 kinase inh,Pyk2 oligo antag,Cav3 T inh,FAK blocker,Plk1 PBD FP,Rev-RRE block
CC(C)(C)OC(=O)NCCc1nnc(SCc2ccc(Cl)cc2Cl)o1,-9.7,-0.27,-5.2*,2.7,12.5,5.7
C=CCOn1c(=O)c(=O)n(OCc2ccccc2)c2ccccc21,-19.4,-0.75,1.04,5.0,-4.8,-0.3
CCCCSc1nc(C)cc(C)c1S(=O)(=O)c1ccccc1C,-12.6,-1.44,-3.24,0.9,24.8,20.4
CCn1c(COc2ccccc2)nnc1SCC(=O)Nc1cc(OC)ccc1OC,-13.3,-0.08,-0.119,5.7,3.2,14.8
CCn1c(CNC(=O)c2ccco2)nnc1SCC(=O)Nc1cc(C(F)(F)F)ccc1Cl,-5.2,-0.25,-4.48*,-0.6,16.7,9.0
Cc1ccc(C)c(N2CCN(C(=O)Cc3cn(C)c4ccccc34)CC2)c1,-11.2,0.31,-5.38*,-2.5,-19.9,7.5
O=c1c(-c2ccc3c(c2)OCCO3)coc2cc(O)cc(O)c12,-7.0,-3.7*,0.069,2.8,-17.3,9.2
COCCn1c(SCC(=O)NCc2ccc3c(c2)OCO3)nnc1-c1c[nH]c2ccccc12,63.2*,nt,-1.29,-6.2,-4.1,5.2
CC(=O)c1cc2c(cc1NS(=O)(=O)c1ccc3c(c1)OCCO3)OCO2,-5.8,-2.17,-0.492,-2.4,7.7,4.7
CCOC(=O)Nc1ccc2c(c1)Sc1ccccc1N2C(=O)CCN1CCOCC1,5.0,0.07,nt,-0.3,14.2,4.9
Cn1c(=O)c2c(nc(NCc3ccccc3)n2Cc2ccc(F)cc2)n(C)c1=O,4.0,nt,-6.8*,-8.9,3.9,2.4
Cc1ccc(NC(=O)/C=C\C(=O)NCC(=O)O)cc1C,nt,0.92,nt,nt,nt,nt
O=C(NC(C(=O)c1ccccc1)N1CCOCC1)c1ccccc1 (stereo unspecified),nt,-0.12,nt,nt,nt,nt
CCC(=O)Nc1cc(Cl)ccc1N1CCN(C(=O)CC)CC1,-12.9,-0.01,0.421,-0.5,5.6,3.6
CCC(C)(C)n1nnnc1C(c1ccc2ncccc2c1)N1CCN(Cc2ccc3c(c2)OCO3)CC1 (stereo unspecified),-0.5,-0.25,-0.422,-1.2,-19.2,-3.4
C/C(CC(C)(C)C1CCCCC1)=N\NC(N)=S,1.1,1.51,-4.59*,2.5,17.2,-5.1
CCOc1cc(-c2c(C#N)c(=O)[nH]c3c2c(C)nn3-c2ccc(F)cc2)ccc1O,nt,-1.29,-2.58,nt,nt,nt
CC(NC(=O)C1CCCCC1)C(c1cccs1)N1CCN(C)CC1 (stereo unspecified),nt,nt,0.624,nt,nt,nt
CC(=O)N(CCC(c1ccccc1)c1ccco1)Cc1cccs1 (stereo unspecified),-8.4,-0.32,-7.36*,-5.5,19.9,0.4
